From ChEMBL document CHEMBL2331132, “Synthesis, evaluation and absolute configuration assignment of novel dihydropyrimidin-2-ones as picomolar sodium iodide symporter inhibitors” (Eur J Med Chem, 2013) come the findings set out here.

Molecules are shown by their SMILES.

A word on the IC50: it is the point on the concentration scale where inhibition reaches its midpoint. High values mean weaker potency, low ones greater potency.

One data set concerns FRTL-5. Description: Cytotoxicity against rat FRTL5 cells at 1 uM after 24 hrs by MTT assay. In kind it is cell-based. The settings on record: frtl-5, 24 h. In short, it runs like this: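 Rat FRTL5 thyroid cells at about 50% confluence, given a single compound concentration for 24 h. MTT added (1.2 mg/mL), then 3 h at 37 °C and absorbance read at 570 nm to score viability. Ouabain run as assay control at eight concentrations.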
A general note: Tetrazolium assays rely on reduction of a dye to a coloured formazan, in cell work by metabolically active cells.
Consider `COc1ccc(COC(=O)C2=C(C)N(C)C(=O)N(C)C2c2ccco2)cc1OC` (configuration not stated), for which the Activity entry is recorded as “Non-toxic”.
In the case of `CC1=C(C(=O)OCc2ccc3c(c2)OCO3)C(c2ccco2)NC(=O)N1` (configuration not stated), the Activity entry is given as “Non-toxic”.
As for `CC1=C(C(=O)OCc2ccc3c(c2)OCO3)C(c2ccco2)NC(=O)N1C` (configuration not stated), the Activity entry was “Non-toxic”.
Still for that read-out and setting: then `CC1=C(C(=O)OCc2ccc3c(c2)OCO3)C(c2ccco2)N(C)C(=O)N1C` (configuration not stated), with “Non-toxic”.
For the compound `COc1ccc(COC(=O)C2=C(C)NC(=O)NC2c2ccco2)cc1` (configuration not stated), the Activity result is “Non-toxic”.
As to `COc1ccc(COC(=O)C2=C(C)N(C)C(=O)NC2c2ccco2)cc1` (configuration not stated), the Activity result is reported as “Non-toxic”.
As for `COc1ccc(COC(=O)C2=C(C)N(C)C(=O)N(C)C2c2ccco2)cc1` (configuration not stated), the Activity entry was “Non-toxic”.
On the same count and under the same terms, then `COc1cccc(COC(=O)C2=C(C)NC(=O)NC2c2ccco2)c1` (configuration not stated), with “Non-toxic”; and `COc1cccc(COC(=O)C2=C(C)N(C)C(=O)NC2c2ccco2)c1` (configuration not stated), with “Non-toxic”; and `COc1cccc(COC(=O)C2=C(C)N(C)C(=O)N(C)C2c2ccco2)c1` (configuration not stated), with “Non-toxic”.
Regarding `COc1ccc(COC(=O)C2=C(C)NC(=O)NC2c2ccco2)cc1OC` (configuration not stated), the Activity entry is “Non-toxic”.
For `COc1ccc(COC(=O)C2=C(C)N(C)C(=O)NC2c2ccco2)cc1OC` (configuration not stated), the Activity entry is on record as “Non-toxic”.

In the next data set the target is T1, Sodium/iodide cotransporter (Rattus norvegicus, UniProt Q63008).
T1 sequence (Q63008 whole entry): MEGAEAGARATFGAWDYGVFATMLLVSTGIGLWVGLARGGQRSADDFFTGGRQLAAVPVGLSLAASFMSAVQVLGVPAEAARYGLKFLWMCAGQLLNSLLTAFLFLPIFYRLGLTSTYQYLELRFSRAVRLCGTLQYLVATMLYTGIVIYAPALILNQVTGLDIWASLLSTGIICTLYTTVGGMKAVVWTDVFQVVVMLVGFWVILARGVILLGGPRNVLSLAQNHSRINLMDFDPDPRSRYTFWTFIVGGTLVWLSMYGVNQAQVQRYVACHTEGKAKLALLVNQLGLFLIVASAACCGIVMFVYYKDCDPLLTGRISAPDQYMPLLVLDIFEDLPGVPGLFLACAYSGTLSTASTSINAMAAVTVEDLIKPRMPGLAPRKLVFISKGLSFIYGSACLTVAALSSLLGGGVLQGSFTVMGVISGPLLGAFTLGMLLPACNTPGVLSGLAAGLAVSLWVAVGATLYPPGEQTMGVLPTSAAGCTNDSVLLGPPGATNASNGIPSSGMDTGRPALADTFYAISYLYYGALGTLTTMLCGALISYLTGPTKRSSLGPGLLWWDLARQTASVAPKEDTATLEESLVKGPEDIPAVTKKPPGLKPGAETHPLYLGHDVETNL
Description: inhibition of sodium iodide symporter in rat FRTL5 cells after 1 hr by arsenic/cerium titration assay.
Conditions: not given
In kind it is cell-based, FRTL-5. In short, it runs like this:
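Iodide entrapment measured in FRTL5 cells after 1 h incubation at 20 ± 1 °C. Supernatant removed, then cellular iodide read at once by a modified non-radioactive As/Ce Sandell–Kolthoff reaction against iodide standards. DMSO stocks 20 mM; NaClO₄ and a reference inhibitor on every plate as controls. Racemates tested. IC₅₀ from a four-parameter Hill fit, averaged over ≥2 independent experiments.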
The compound `COc1ccc(COC(=O)C2=C(C)NC(=O)NC2c2ccccc2)cc1` (configuration not stated) showed an IC50 of 89 nM. That is a double-digit nanomolar value.
Compound `COc1ccc(COC(=O)C2=C(C)N(C)C(=O)N(C)C2c2ccco2)cc1OC` (configuration not stated) returned an IC50 of 65 nM.
Still for that read-out and setting: then `COc1ccc(COC(=O)C2=C(C)NC(=O)N[C@@H]2c2ccccc2)cc1`, with 70 nM; and `COc1ccc(COC(=O)C2=C(C)NC(=O)N[C@H]2c2ccccc2)cc1`, with 1500 nM.
In turn, `COc1ccc(COC(=O)C2=C(C)NC(=O)N[C@@H]2c2ccco2)cc1` showed a 50% inhibitory concentration (IC50) of 630 nM.
The same measure, in the same setting: then `COc1ccc(COC(=O)C2=C(C)NC(=O)N[C@H]2c2ccco2)cc1`, with 14000 nM; and `CC1=C(C(=O)OCc2ccc3c(c2)OCO3)[C@@H](c2ccco2)N(C)C(=O)N1C`, with 0.7 nM.
With `CC1=C(C(=O)OCc2ccc3c(c2)OCO3)[C@H](c2ccco2)N(C)C(=O)N1C`, inhibition was half-maximal at 630 nM (IC50). This IC50 lies about 900-fold higher than the previous one.
Still for that read-out and setting: then `COc1ccc(COC(=O)C2=C(C)NC(=O)NC2c2ccco2)cc1OC` (configuration not stated), with 400 nM; and `COc1ccc(COC(=O)C2=C(C)N(C)C(=O)NC2c2ccco2)cc1OC` (configuration not stated), with 1000 nM.
